The values below come from ChEMBL document CHEMBL1137702, “Identification of hydrolytically stable and selective P2Y(1) receptor agonists” (Eur J Med Chem, 2009).

In general, EC50 refers to the concentration giving half of the maximal effect. As a reminder, the pKa is the pH at which an ionisable group is half protonated. By half-life is commonly meant how long it takes for the measured level to halve.

Series [1] has as its target T1, P2Y purinoceptor 1 (Meleagris gallopavo, UniProt P49652). In words: Antagonist activity at turkey P2Y1 receptor expressed in human 1321N1 cells assessed as inhibition of 2-MeS-ADP-induced increase in intracellular calcium concentration by dual-excitation spectrofluorimetric analysis. Type of series: functional, cell-based. The method in brief: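 Fura-2-loaded suspensions of stably transfected 1321N1 cells were assayed at 37 °C in HEPES-buffered saline pH 7.4 with 1 mM Ca2+ and Mg2+. […] [Ca2+]i was read by dual-excitation spectrofluorometry.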
For orientation: Calcium assays in cells follow changes in intracellular calcium, usually with a dye or a luminescent sensor.

The nature of series [2]: Dissociation constant, pKa of the compound. Type of series: physicochemical.
The target in series [3] is P2Y purinoceptor 1 (Rattus norvegicus, UniProt P49651). Briefly: Agonist activity at rat pancreas P2Y1 receptor assessed as enhancement of insulin secretion. It counts as functional.
A short description of series [4]: Chemical stability at physiological pH at 37 deg C assessed as hydrolysis half life by 31P NMR analysis. Type of series: physicochemical.
In a further series the test system is alkaline phosphatase. In words: Stability assessed as drug remaining after 12 mins by HPLC-MS analysis in presence of calf intestine alkaline phosphatase. Type of series: ADME. The conditions noted are these: cattle, read-out: Stability.
Series [5] in a line: Chemical stability assessed as hydrolysis half life at pH 1.4 by 31P NMR analysis. It counts as physicochemical. The note with it: buffer.
Series [6] can be described thus: Stability after 100 mins by HPLC-MS analysis in presence of calf intestine alkaline phosphatase. It counts as ADME. The conditions noted are these: cattle, isolated protein.
A further series deals with P2Y purinoceptor 6 (Rattus norvegicus, UniProt Q63371). In words: Agonist activity at rat P2Y6 receptor expressed in human 1321N1 cells assessed as increase in intracellular calcium concentration by dual-excitation spectrofluorimetric analysis. Type of series: functional, cell-based. The method in brief:
(§1)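 1321N1 astrocytoma cells stably expressing the receptor (turkey P2Y1, human P2Y2, human P2Y4, rat P2Y6) were grown with G-418 selection. Fura-2-loaded cell suspensions were exposed at 37 °C in 10 mM HEPES-buffered saline pH 7.4 with 1 mM CaCl2 and 1 mM MgCl2. Peak [Ca2+]i rise was measured over a range of concentrations to derive EC50.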

Series [7] deals with Serum. Briefly: (§2) Metabolic stability in human serum assessed as hydrolysis half life at 40 mM measured for 6 days by HPLC. The conditions noted are these: 144 h, 40000 µM. It counts as ADME, cell-free.
For series [8], the target named is P2Y purinoceptor 1 (Rattus norvegicus) (UniProt P49651). Briefly: Agonist activity at rat pancreas P2Y1 receptor assessed as enhancement of insulin secretion relative to basal level. Type of series: functional.
For series [9], the target named is T2, Ectonucleoside triphosphate diphosphohydrolase 1 (Bos taurus) (UniProt O18956).
T2 sequence (whole entry): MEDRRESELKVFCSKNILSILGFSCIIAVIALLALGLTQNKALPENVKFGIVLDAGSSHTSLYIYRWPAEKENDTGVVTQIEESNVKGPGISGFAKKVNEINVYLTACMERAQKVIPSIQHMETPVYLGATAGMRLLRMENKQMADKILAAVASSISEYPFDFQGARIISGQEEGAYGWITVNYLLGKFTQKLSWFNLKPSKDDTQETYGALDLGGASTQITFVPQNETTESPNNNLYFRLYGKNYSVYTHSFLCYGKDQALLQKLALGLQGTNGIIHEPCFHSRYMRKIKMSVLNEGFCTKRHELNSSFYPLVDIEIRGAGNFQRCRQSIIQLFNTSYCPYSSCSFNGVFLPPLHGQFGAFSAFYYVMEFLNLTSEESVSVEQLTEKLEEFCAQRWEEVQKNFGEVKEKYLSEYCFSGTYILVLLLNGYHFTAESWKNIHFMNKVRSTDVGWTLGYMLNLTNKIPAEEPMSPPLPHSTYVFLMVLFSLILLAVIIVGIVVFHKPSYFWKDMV
In words: Activity of bovine spleen NTPDase 1 assessed as drug hydrolysis at 100 uM after 7 mins by malachite green colorimetric assay relative to ATP. Type of series: tissue-based. On the set-up: scale not given: the % may be the effect or the level left.

Series [10] in a line: Chemical stability assessed as hydrolysis half life at 1.6 mg at pH 1.4 measured at 7 to 17 hrs interval for 5 days by HPLC-MS analysis. It counts as physicochemical. The method in brief:
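1.6 mg in 0.2 M HCl/KCl buffer with pH brought to 1.4, held at 37 °C. Sampled at 7–17 h intervals for 5 days by HPLC-ESI-MS on C18 with TEAA/MeOH gradient. Peak area versus time was fit to pseudo-first-order decay for t1/2.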

Series [11] can be described thus: Stability at 77 ug/ml after 30 mins by HPLC in presence of calf intestine alkaline phosphatase. Type of series: ADME. The note with it: cattle, isolated protein, 0.5 h.
Series [12] concerns the target T1, P2Y purinoceptor 1. In words: Agonist activity at turkey P2Y1 receptor expressed in human 1321N1 cells assessed as increase in intracellular calcium concentration by dual-excitation spectrofluorimetric analysis. It counts as functional, cell-based.
Series [13] in a line: as §2. It counts as ADME, cell-free.
The test system of series [14] is Serum. Briefly: Metabolic stability in human serum assessed as hydrolysis half life at 0.25 mM measured for 18 hrs by HPLC. Type of series: ADME, cell-free. The conditions noted are these: 250 µM. The method in brief:
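Serum from healthy-donor whole blood (12 h at 4 °C, spun 1500 × g for 15 min, stored at −80 °C) was diluted 1:3 in RPMI-1640 and incubated with the nucleotide at 37 °C. Samples were acid-quenched (0.6 M HCl), spun, neutralised with 4 M KOH and freeze-dried. They were run on C18 HPLC with a KH2PO4 pH 4.5/acetonitrile gradient. t1/2 came from the change in peak integration over time.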

In the next series the target is P2Y purinoceptor 2 (Homo sapiens, UniProt P41231). Briefly: Agonist activity at human P2Y2 receptor expressed in human 1321N1 cells assessed as increase in intracellular calcium concentration by dual-excitation spectrofluorimetric analysis. Type of series: functional, cell-based. The method in brief: as §1
In another series the target is P2Y purinoceptor 4 (Homo sapiens, UniProt P51582). Briefly: Agonist activity at human P2Y4 receptor expressed in human 1321N1 cells assessed as increase in intracellular calcium concentration by dual-excitation spectrofluorimetric analysis. It counts as functional, cell-based. The method in brief:
as §1

T1 sequence (P49652 whole entry): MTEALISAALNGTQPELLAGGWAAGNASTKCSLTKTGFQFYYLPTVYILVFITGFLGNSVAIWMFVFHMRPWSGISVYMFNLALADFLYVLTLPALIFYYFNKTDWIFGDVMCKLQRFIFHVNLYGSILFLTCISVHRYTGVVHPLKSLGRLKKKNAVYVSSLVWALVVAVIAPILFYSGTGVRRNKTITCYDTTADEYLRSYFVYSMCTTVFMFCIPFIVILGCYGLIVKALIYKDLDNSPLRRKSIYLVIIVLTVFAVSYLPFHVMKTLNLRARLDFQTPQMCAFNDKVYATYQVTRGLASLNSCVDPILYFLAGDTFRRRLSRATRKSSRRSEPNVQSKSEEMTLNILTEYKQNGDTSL
P2Y purinoceptor 6, sequence (Q63371 whole entry): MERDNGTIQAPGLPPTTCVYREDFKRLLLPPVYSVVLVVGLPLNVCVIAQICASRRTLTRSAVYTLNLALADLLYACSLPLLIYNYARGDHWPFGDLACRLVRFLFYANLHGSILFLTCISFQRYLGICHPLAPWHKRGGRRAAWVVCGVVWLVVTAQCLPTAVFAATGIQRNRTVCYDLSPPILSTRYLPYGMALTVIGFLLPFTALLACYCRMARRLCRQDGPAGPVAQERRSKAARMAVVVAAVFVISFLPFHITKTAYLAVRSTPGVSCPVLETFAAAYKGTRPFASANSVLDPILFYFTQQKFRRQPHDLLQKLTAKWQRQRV
P2Y purinoceptor 4, sequence (P51582 whole entry): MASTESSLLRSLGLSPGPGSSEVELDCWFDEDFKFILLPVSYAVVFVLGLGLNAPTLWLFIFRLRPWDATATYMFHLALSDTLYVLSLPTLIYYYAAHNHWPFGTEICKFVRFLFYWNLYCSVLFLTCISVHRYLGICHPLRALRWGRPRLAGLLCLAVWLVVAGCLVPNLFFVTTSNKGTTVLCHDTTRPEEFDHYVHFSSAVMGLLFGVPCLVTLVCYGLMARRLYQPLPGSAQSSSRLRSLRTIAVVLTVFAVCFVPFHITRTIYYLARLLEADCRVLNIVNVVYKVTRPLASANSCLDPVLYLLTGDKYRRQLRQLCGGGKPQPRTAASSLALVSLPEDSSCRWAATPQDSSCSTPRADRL
P2Y purinoceptor 2, sequence (P41231 whole entry): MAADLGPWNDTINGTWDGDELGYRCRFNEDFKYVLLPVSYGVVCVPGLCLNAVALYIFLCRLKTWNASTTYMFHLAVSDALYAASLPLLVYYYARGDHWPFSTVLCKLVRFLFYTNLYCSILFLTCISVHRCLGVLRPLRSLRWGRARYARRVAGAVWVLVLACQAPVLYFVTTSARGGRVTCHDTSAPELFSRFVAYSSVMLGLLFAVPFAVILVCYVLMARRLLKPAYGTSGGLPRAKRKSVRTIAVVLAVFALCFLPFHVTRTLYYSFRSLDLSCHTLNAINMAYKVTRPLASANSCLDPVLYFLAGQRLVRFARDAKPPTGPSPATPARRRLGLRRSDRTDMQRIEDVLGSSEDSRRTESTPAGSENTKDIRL
P2Y purinoceptor 1 (Rattus norvegicus, UniProt P49651), sequence (P49651 whole entry): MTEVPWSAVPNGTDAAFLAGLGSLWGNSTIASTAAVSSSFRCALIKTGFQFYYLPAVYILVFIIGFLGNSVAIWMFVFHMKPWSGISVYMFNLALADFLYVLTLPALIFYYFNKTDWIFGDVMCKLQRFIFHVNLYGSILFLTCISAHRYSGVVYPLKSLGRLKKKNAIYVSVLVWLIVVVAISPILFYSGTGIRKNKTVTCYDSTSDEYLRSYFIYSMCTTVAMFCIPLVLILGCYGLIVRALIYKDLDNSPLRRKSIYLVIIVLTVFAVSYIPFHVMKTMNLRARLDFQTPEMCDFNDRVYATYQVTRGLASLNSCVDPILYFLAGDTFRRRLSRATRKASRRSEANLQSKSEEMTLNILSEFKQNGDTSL
P2Y purinoceptor 1 (Rattus norvegicus), sequence (P49651 whole entry): as above

As to `BP(=O)(OC[C@H]1O[C@@H](n2cnc3c(N)ncnc32)[C@H](O)[C@@H]1O)OP(=O)(O)CP(=O)(O)O` (some centres undefined), the EC50 entry on P2Y purinoceptor 1 [1] is listed as “Not Active”.

Consider `CSc1nc(N)c2ncn([C@@H]3O[C@H](COP(=O)(O)OP(=O)(O)O)[C@@H](O)[C@H]3O)c2n1`, for which, in [2], the pKa came out at 6.5.

Take `BP(=O)(OC[C@H]1O[C@@H](n2cnc3c(N)nc(SC)nc32)[C@H](O)[C@@H]1O)OP(=O)(O)OP(=O)(O)O` (single isomer, unassigned; diastereomer A) [listing 1 of 2 here]: the EC50 on P2Y purinoceptor 1 [3] was found to be 28 nM. Besides, the results for the half-life in series [4] and in series [5] were 1400 h and 5.9 h, respectively. In the series with alkaline phosphatase, the remaining at 0.2 h was found to be 40%. The Stability entry in [6] was “Unstable”.

For the molecule `BP(=O)(OC[C@H]1O[C@@H](n2cnc3c(N)nc(SC)nc32)[C@H](O)[C@@H]1O)OP(=O)(O)CP(=O)(O)O` (single isomer, unassigned; diastereomer A), on P2Y purinoceptor 6 (1321-n1), the EC50 result was “Not Active”. In addition, the Stability result with Serum [7] is “Stable”.

For `BP(=O)(OC[C@H]1O[C@@H](n2cnc3c(N)nc(SC)nc32)[C@H](O)[C@@H]1O)OP(=O)(O)OP(=O)(O)O` (single isomer, unassigned; diastereomer A) [listing 2 of 2 here], in [8], the fold change (FC) amounted to 9. Besides, in [9], the Activity amounted to 14%.

In the case of `BP(=O)(OC[C@H]1O[C@@H](n2cnc3c(N)ncnc32)[C@H](O)[C@@H]1O)OP(=O)(O)CP(=O)(O)O` (single isomer, unassigned; diastereomer B), the half-life in [10] was 19 h. Besides, the Stability result in series [11] is “Stable”.

As to `BP(=O)(OC[C@H]1O[C@@H](n2cnc3c(N)nc(SC)nc32)[C@H](O)[C@@H]1O)OP(=O)(O)CP(=O)(O)O` (single isomer, unassigned; diastereomer B), in series [10], the half-life was 14.5 h. For the same molecule, at P2Y purinoceptor 1 [12], the EC50 came out at 17200 nM. In addition, the half-life at 40000 µM in series [13] is 71.9 h. Further, the Stability result in series [11] is listed as “Stable”.

Regarding `BP(=O)(OC[C@H]1O[C@@H](n2cnc3c(N)nc(SC)nc32)[C@H](O)[C@@H]1O)OP(=O)(O)OP(=O)(O)O` (single isomer, unassigned; diastereomer B), in series [9], the Activity came out at 59%.

Consider `Nc1ncnc2c1ncn2[C@@H]1O[C@H](COP(=O)(O)OP(=O)(O)O)[C@@H](O)[C@H]1O` [ADENOSINE DIPHOSPHATE], for which the EC50 on P2Y purinoceptor 1 [12] was 100 nM.

With `Nc1ncnc2c1ncn2[C@@H]1O[C@H](COP(=O)(O)OP(=O)(O)OP(=O)(O)O)[C@@H](O)[C@H]1O` [ADENOSINE TRIPHOSPHATE], the t1/2 came out at 3.6 h with Serum [14] and 7.7 h with Serum [7].

Regarding `O=c1ccn([C@@H]2O[C@H](COP(=O)(O)OP(=O)(O)OP(=O)(O)O)[C@@H](O)[C@H]2O)c(=O)[nH]1` [URIDINE TRIPHOSPHATE], the EC50 on P2Y purinoceptor 2 came to 640 nM; on P2Y purinoceptor 4, 480 nM.

On to `O=c1ccn([C@@H]2O[C@H](COP(=O)(O)OP(=O)(O)O)[C@@H](O)[C@H]2O)c(=O)[nH]1` [URIDINE_DIPHOSPHATE], for which, at P2Y purinoceptor 6 (read-out: EC50), the EC50 was 200 nM.
